# Rows were chosen to be rich in hits. Some 6.9% of all compounds tested hit in one or more screens of this group.
# FAK blocker: blocks human focal adhesion kinase activity | Q05397 | biochemical FAK kinase activity assay | inhibition, %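 (tested at 7 µM)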 | 97,000 compounds, 0.84% hits | AID 727; in the data active = inhibition above about 19%
# tolC growth inh: blocks growth of E. coli BW25113 tolC mutant. OD615. growth inhibition, % at 10 µM (by protocol). 65,000 compounds, 2.2% hits;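 active = growth inhibition at or above a cutoff equal to the mean over every tested compound plus 3 SD, cut at about 60% in these data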;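 note: growth measured after 20 h incubation at 37 °C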
#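 Test system: E. coli BW25113 ΔtolC::kan bacteria | Medium: Kanamycin-containing LB broth (50 µg/mL) | Dosing: One dose of 10 µM final | Times: 20 h incubation with compound, 37 °C | Detection: Optical density read at 615 nm | Read-out basis: Percent growth inhibition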
# PostGolgi ctrl: growth of the yeast control strain, post-Golgi counter-screen | 98,000 compounds, 5% hits | efflux-deficient yeast background strain, growth absorbance A615, 16 h | AID 738 | inhibition, % at 10 µM
# PostGolgi yeast: growth inhibition of a yeast mutant, post-Golgi transport screen | post-Golgi transport phenotypic cell assay | inhibition, % at 10 µM | 98,000 compounds, 0.9% hits;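 note: yeast cells grown in 1536-well plates; yeast grown about 18 h at 30C before absorbance read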
# PTK2B oligo ant: antagonists of human Pyk2 oligomerization | Q14289 | Q293 cells, Pyk2 FERM NanoBiT luminescence; active compounds read low | z-score (the deposit names both 25 µM and 10 µM) | 99,000 compounds, 0.83% hits;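 active = Z-score of -3 or lower, scaled per plate to the spread of control and sample wells; inactive = z-score above -3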;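 note: negative z-score means lost luminescence so less FERM oligomerization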
# Target sequence (Q14289 whole entry, looked up): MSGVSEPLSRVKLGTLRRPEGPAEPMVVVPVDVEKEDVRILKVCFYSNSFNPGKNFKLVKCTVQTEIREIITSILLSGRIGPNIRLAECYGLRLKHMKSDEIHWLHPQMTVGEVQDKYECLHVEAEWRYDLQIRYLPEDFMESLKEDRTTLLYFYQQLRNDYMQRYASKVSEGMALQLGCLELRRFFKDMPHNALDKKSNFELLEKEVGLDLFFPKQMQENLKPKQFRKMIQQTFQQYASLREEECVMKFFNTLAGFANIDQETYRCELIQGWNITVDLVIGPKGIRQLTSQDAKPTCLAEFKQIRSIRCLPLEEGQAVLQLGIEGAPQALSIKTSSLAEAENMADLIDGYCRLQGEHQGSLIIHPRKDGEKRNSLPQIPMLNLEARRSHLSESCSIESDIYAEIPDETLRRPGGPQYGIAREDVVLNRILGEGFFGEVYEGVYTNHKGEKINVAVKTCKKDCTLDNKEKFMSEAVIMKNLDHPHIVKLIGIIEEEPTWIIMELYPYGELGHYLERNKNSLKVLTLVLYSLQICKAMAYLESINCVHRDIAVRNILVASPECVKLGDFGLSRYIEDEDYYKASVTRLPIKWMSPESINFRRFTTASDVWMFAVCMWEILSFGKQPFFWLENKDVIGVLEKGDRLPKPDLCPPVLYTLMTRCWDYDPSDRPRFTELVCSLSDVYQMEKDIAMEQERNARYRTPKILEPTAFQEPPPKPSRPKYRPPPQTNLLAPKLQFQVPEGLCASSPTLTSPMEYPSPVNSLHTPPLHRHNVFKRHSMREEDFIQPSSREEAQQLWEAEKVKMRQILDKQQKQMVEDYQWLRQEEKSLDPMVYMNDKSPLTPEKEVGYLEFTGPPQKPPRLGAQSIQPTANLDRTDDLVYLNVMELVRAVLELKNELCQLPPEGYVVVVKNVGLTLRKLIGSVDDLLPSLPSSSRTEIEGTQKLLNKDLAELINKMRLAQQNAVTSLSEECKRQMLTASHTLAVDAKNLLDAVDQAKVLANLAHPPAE
# Calb biofilm kill: kills Candida albicans biofilms | inhibition, % at 6 µM | C. albicans biofilm + clotrimazole, Alamar Blue | 85,000 compounds, 0.14% hits;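 active = inhibition above 20%; inactive = inhibition below 20%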;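 note: preformed 24 hr biofilms exposed to compound for 48 hr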
# Hits are given with their value; n = inactive; x = not tested or not shown. Cut-off read from the data, not from the text of the source, unless noted: active = inhibition above about 30%; inactive = the rest.
SMILES,FAK blocker,tolC growth inh,PostGolgi ctrl,PostGolgi yeast,PTK2B oligo ant,Calb biofilm kill
COc1cc(-n2cnnn2)ccc1S(=O)(=O)N1CCOCC1,n,n,n,n,n,n
CCOC(=O)N1CCN(c2ncnc3c2[nH]c2ccc(OC)cc23)CC1,n,n,36.5,n,n,n
CCCOC(=O)c1ccc(Nc2nc(C)cc(=O)[nH]2)cc1,n,x,n,n,n,n
CC1CCCCN1C(=O)CSc1nc(N)cc(=O)[nH]1 (centres undefined),n,x,30,n,n,x
O=C(Nc1ccc2c(c1)OCCO2)C1CCN(C(=O)c2ccc(Br)cc2)CC1,n,n,n,n,n,n
O=C(O)C1[C@H]2C(=O)N(Cc3cccs3)C[C@]23C=C[C@H]1O3 (some centres undefined),n,n,n,n,n,n
CCn1c(=NC(=O)c2ccc(N3C(=O)CCC3=O)cc2)sc2c(OC)ccc(OC)c21,n,n,n,37,x,n
CCOc1ccccc1NC(=O)C1CCCN(S(=O)(=O)c2ccc(OC)c(C)c2)C1 (centres undefined),n,n,31,n,n,n
Cc1ccc(S(=O)(=O)N2CCN(S(=O)(=O)c3ccccc3)C2)cc1,n,x,n,n,n,n
CC(=O)N1CCN(C(=O)Cn2c(=O)oc3ccccc32)CC1,n,x,n,n,n,n
O=C(CC(=O)NN=C1CCCC1)NCCc1ccccc1,n,x,n,n,n,x
Cc1ccc(C)c(C(=O)N(Cc2nc(-c3ccc(Cl)cc3)no2)C(C)C)c1,n,77,32,n,x,n
CCc1ccccc1N(CC)C(=O)CCc1nc(-c2ccc(C)cc2)no1,n,95,n,n,-3,n
C=C(C)Cn1c(CCCNC(=O)C(C)(C)C)nc2ccccc21,n,n,n,n,n,x
COc1ccccc1NC(=O)c1cc2n(n1)C(C(F)(F)F)CC(c1ccc3c(c1)OCO3)N2 (centres undefined),n,n,37,n,n,n
COc1ccc(/C=C2/CCc3ccccc3C2=O)cc1OC,x,x,x,x,n,x
Cc1cccc(C)c1NC(=O)c1sccc1SCc1cccc(C(F)(F)F)c1,n,x,51,n,n,x
CC(=O)c1c(C)[nH]c(C(=O)NCc2ccccc2)c1C,n,x,n,n,n,n
CC1=C(C(=O)Nc2cc(-c3cccc(F)c3)[nH]n2)C2(CCCCC2)OC1=O,x,n,32,n,x,n
CCn1c(=O)c(C(=O)CN2CC(C)OC(C)C2)c(N)n(Cc2ccccc2)c1=O (centres undefined),n,n,n,n,n,n
O=S(=O)(c1ccccc1)c1nc(-c2ccco2)oc1N1CCCCCC1,n,82,42,n,n,n
Cc1ccc(S(=O)(=O)N(CC(=O)NCc2ccncc2)C2CCCCC2)cc1,x,n,n,n,n,n
Cc1ccc(-n2cc(-c3ccccc3)c3c(=O)[nH]cnc32)cc1,x,x,x,x,n,x
CC(C)N(Cc1nc(-c2ccc(Cl)cc2)no1)C(=O)CCC1CCCC1,n,72,35,n,x,n
CSCSC1=C(C#N)C(c2ccccc2Cl)C(C(C)=O)=C(C)N1 (centres undefined),n,63,n,n,n,n
SMILES,FAK blocker,tolC growth inh,PostGolgi ctrl,PostGolgi yeast,PTK2B oligo ant,Calb biofilm kill
COc1ccc(NC(=O)C2CCCN(S(=O)(=O)c3ccc(C)cc3)C2)cc1OC (centres undefined),n,n,x,x,n,x
COC(=O)c1sccc1NC(=O)c1ccc(C)s1,n,x,x,x,n,n
COc1ccc(CNC(=O)Cn2cc3c(n2)CCCCC3)cc1,x,n,n,n,x,n
Cc1ccc([N+](=O)[O-])cc1N=C(c1cccc(Br)c1)N1CCOCC1,n,x,34,n,n,x
O=C(CNS(=O)(=O)c1ccc(Br)cc1)N1CCN(c2ccc(F)cc2)CC1,n,x,x,x,n,n
O=C(CCc1nc(-c2cccs2)no1)NCc1ccc(F)cc1Cl,n,x,n,n,x,n
O=S(=O)(NCC(c1cccnc1)N1CCN(c2ccccc2)CC1)c1cccs1 (centres undefined),n,n,55,88,n,n
CCOC(=O)c1c(CN2CCCCC2)oc2ccc(OC)cc12,n,n,n,n,n,n
C=CCc1ccc(OCC(O)CN2CCC(Cc3ccccc3)CC2)c(OC)c1 (centres undefined),n,x,63,98,n,n
O=C(Nc1nccs1)C1(S(=O)(=O)c2ccc(Cl)cc2)CC1,n,n,n,n,n,n
COc1cc2c(cc1OC)CN(Cc1ccc(C)s1)CC2,n,x,43,n,n,n
COc1cccc(NC(=O)N2CCC(C(N)=O)(N3CCCCC3)CC2)c1,n,n,n,n,n,n
O=[N+]([O-])c1ccc(N2N=C(c3ccco3)CC2c2ccccc2)cc1 (centres undefined),n,x,31,n,n,x
COC(=O)c1ccc(Nc2cc(C)nc3nc(C)nn23)cc1,x,n,x,x,x,n
CCN1/C(=C/c2ccc3ccccc3[n+]2CC)C=Cc2ccccc21,n,x,66,n,n,n
O=C(Cn1c(=O)oc2ccccc21)N1CCN(c2ccccc2)CC1,n,n,31,n,n,n
COc1cc(C(O)P(=O)(OC(C)C)c2ccc(N(C)C)cc2)cc(OC)c1OC (centres undefined),n,n,n,n,n,n
S=c1[nH]nc(COc2ccc(Cl)cc2)n1C1CCCCC1,n,x,x,x,n,n
Cn1c(SCC(=O)N2CCOCC2)nnc1-c1cnccn1,n,n,n,n,n,n
CCC(C)NC(=O)C1CCN(S(=O)(=O)N2CCCC2)CC1 (centres undefined),x,n,31,n,n,n
O=c1c2[nH]c3ccc(Br)cc3c2ncn1CCCn1ccnc1,n,n,n,33.3,n,x
Cc1ccc(S(=O)(=O)Nc2ccc(NC(=O)CN3CCCCC3)cc2)cc1,n,n,n,n,n,n
Cc1ccc(C(=O)NCCSc2snnc2C)cc1,n,x,n,n,n,x
CCCCCn1c(SCc2ccncc2)nc2cc(C(=O)NCc3ccco3)ccc2c1=O,n,n,43,n,n,n
Cc1ccc(NC(=O)CSc2nnc(C3CCCCC3)n2N)cc1F,n,n,n,31,n,n
SMILES,FAK blocker,tolC growth inh,PostGolgi ctrl,PostGolgi yeast,PTK2B oligo ant,Calb biofilm kill
CCOC(=O)c1ccc(Oc2nc(NC(C)(C)C)nc(N(C)C)n2)cc1,n,66,n,n,n,n
COC(=O)c1sccc1NC(=O)c1c(C)cc(=O)oc1C,n,n,n,n,n,n
OC(COc1ccc2cc(Br)ccc2c1)CN1CCCC1 (centres undefined),n,n,n,n,n,n
CCn1c(N2CCC(Cc3ccccc3)CC2)nc2c1c(=O)[nH]c(=O)n2C,n,n,37,n,n,n
COc1cc(NC(=O)c2cccs2)c(C(=O)OCC(=O)NC(C)c2ccccc2)cc1OC (centres undefined),n,x,30,n,n,x
N#CC(C#N)=c1ccc2c(c1)N1C3=C(CCCC3)CC3CCCCC31N=2 (centres undefined),n,82,50,44,n,n
COC(=O)c1ccc(CN(C)S(=O)(=O)c2ccc(C)cc2)o1,x,n,x,x,n,n
CCOC(=O)c1sc2ccc(S(=O)(=O)N3CCCCC3)cc2c1N,n,n,42,n,n,n
O=C(Nc1ccc(O)cc1)c1ccc(C(=O)c2ccccc2)o1,n,n,n,n,-3.2,n
O=C(NCCc1ccccc1)C1(c2ccccc2)CC1(Cl)Cl (centres undefined),n,x,39,n,n,x
NNc1nc(-c2ccccc2)cc(-c2ccccc2O)n1,n,x,n,n,n,x

# High-throughput results as filed in PubChem.
